Experimental findings from ChEMBL document CHEMBL4706538, “Novel pleuromutilin derivatives with substituted 6-methylpyrimidine: Design, synthesis and antibacterial evaluation” (2020) are described below.

Values after ≈ are worked out from the molar mass of the structure shown.

The term MIC denotes the least concentration at which growth counts as inhibited. Read a high MIC as a less susceptible organism.

Holding throughout (type): functional
Settings in all cases: time 18-24 hrs

The test system of assay [1] is Staphylococcus epidermidis. Nature of the assay: Antibacterial activity against Staphylococcus epidermidis ATCC 51625 measured after 18 to 24 hrs by microtiter dilution method. Put shortly: (§1)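 Compounds were taken up in 25% DMSO at 64 μg/mL and serially diluted two-fold in water (11 dilutions). Log-phase bacteria grown in MHB were diluted to 10^5-10^6 CFU/mL and mixed 1:1 with the dilutions. Plates were incubated at 37 °C for 18-24 h. MIC was the lowest concentration giving no growth by OD492, averaged over three independent experiments.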

Assay [2] relates to Pasteurella multocida. Nature of the assay: Antibacterial activity against Pasteurella multocida CVCC 1659 measured after 18 to 24 hrs by microtiter dilution method. Put shortly:
as §1

Assay [3] has as its system Streptococcus dysgalactiae. Kind of assay: Antibacterial activity against Streptococcus dysgalactiae measured after 18 to 24 hrs by microtiter dilution method. An outline of the steps:
as §1

Assay [4] relates to Staphylococcus aureus. Nature of the assay: Antibacterial activity against Staphylococcus aureus ATCC 25923 measured after 18 to 24 hrs by microtiter dilution method. Put shortly: as §1
For assay [5], the system named is Escherichia coli. Kind of assay: Antibacterial activity against Escherichia coli CICC 10389 measured after 18 to 24 hrs by microtiter dilution method. An outline of the steps:
as §1

The test system of assay [6] is Streptococcus agalactiae. Nature of the assay: Antibacterial activity against Streptococcus agalactiae measured after 18 to 24 hrs by microtiter dilution method. An outline of the steps:
as §1

For assay [7], the system named is Staphylococcus aureus. Nature of the assay: Antibacterial activity against Staphylococcus aureus BNCC 337371 measured after 18 to 24 hrs by microtiter dilution method. Put shortly: as §1
Assay [8] deals with Enterococcus faecalis. Nature of the assay: Antibacterial activity against Enterococcus faecalis measured after 18 to 24 hrs by microtiter dilution method. An outline of the steps: as §1

With `C=C[C@]1(C)C[C@@H](OC(=O)CSc2nc(C)cc(N3CCC(O)CC3)n2)[C@@]2(C)[C@H](C)CC[C@]3(CCC(=O)[C@H]32)[C@@H](C)[C@@H]1O`, the MIC in assay [1] is 0.21 µM (≈ 0.123 µg/mL); in assay [2] it was 27.3 µM (≈ 16 µg/mL); in assay [3], 0.11 µM (≈ 0.0644 µg/mL); in assay [4], 0.21 µM (≈ 0.123 µg/mL); in assay [5] it was over 54.7 µM; in assay [6], 0.11 µM (≈ 0.0644 µg/mL). Moreover, the minimal inhibitory concentration (MIC) was 0.21 µM (≈ 0.123 µg/mL) in assay [7] and 13.7 µM (≈ 8.01 µg/mL) in assay [8].
Turning to `C=C[C@]1(C)C[C@@H](OC(=O)CSc2nc(C)cc(N3CCN(CCO)CC3)n2)[C@@]2(C)[C@H](C)CC[C@]3(CCC(=O)[C@H]32)[C@@H](C)[C@@H]1O`, the MIC in assay [1] is 0.2 µM (≈ 0.123 µg/mL); in assay [2] it was 26 µM (≈ 16 µg/mL); in assay [3] it was 0.1 µM (≈ 0.0615 µg/mL); in assay [4] it was 0.1 µM (≈ 0.0615 µg/mL); in assay [5], over 52.1 µM; in assay [6], 0.1 µM (≈ 0.0615 µg/mL). For the same compound, the values for the MIC in assay [7] and in assay [8] were 0.41 µM (≈ 0.252 µg/mL) and 26 µM (≈ 16 µg/mL), respectively.
Consider `C=C[C@]1(C)C[C@@H](OC(=O)CSc2nc(C)cc(OCCCC)n2)[C@@]2(C)[C@H](C)CC[C@]3(CCC(=O)[C@H]32)[C@@H](C)[C@@H]1O`, for which the MIC in assay [1] is 1.79 µM (≈ 1 µg/mL); in assay [2] it was over 57.3 µM; in assay [3], 0.45 µM (≈ 0.251 µg/mL); in assay [4], 1.79 µM (≈ 1 µg/mL); in assay [5], over 57.3 µM; in assay [6], 0.9 µM (≈ 0.503 µg/mL). In addition, the minimum inhibitory concentration (MIC) in assay [7] turned out to be 3.58 µM (≈ 2 µg/mL); in assay [8], 57.3 µM (≈ 32 µg/mL).
For `C=C[C@]1(C)C[C@@H](OC(=O)CSc2nc(C)cc(N3CCC[C@H](CO)C3)n2)[C@@]2(C)[C@H](C)CC[C@]3(CCC(=O)[C@H]32)[C@@H](C)[C@@H]1O`, the MIC in assay [1] is 0.21 µM (≈ 0.126 µg/mL); in assay [2], 26.7 µM (≈ 16 µg/mL); in assay [3] it was 0.05 µM (≈ 0.03 µg/mL); in assay [4], 0.1 µM (≈ 0.06 µg/mL); in assay [5] it was over 53.5 µM; in assay [6], 0.05 µM (≈ 0.03 µg/mL). In addition, the MIC came out at 0.21 µM (≈ 0.126 µg/mL) in assay [7] and 26.7 µM (≈ 16 µg/mL) in assay [8].
Turning to `C=C[C@]1(C)C[C@@H](OC(=O)CSc2nc(C)cc(N3CCC(CO)CC3)n2)[C@@]2(C)[C@H](C)CC[C@]3(CCC(=O)[C@H]32)[C@@H](C)[C@@H]1O`, the MIC is 0.42 µM (≈ 0.252 µg/mL) in assay [1]; 53.5 µM (≈ 32.1 µg/mL) in assay [2]; 0.42 µM (≈ 0.252 µg/mL) in assay [3]; 0.21 µM (≈ 0.126 µg/mL) in assay [4]; over 53.5 µM in assay [5]; 0.84 µM (≈ 0.504 µg/mL) in assay [6]. For the same compound, the MIC in assay [7] was found to be 0.84 µM (≈ 0.504 µg/mL); in assay [8] it was 53.5 µM (≈ 32.1 µg/mL).
For `C=C[C@]1(C)C[C@@H](OC(=O)CSc2nc(C)cc(OC)n2)[C@@]2(C)[C@H](C)CC[C@]3(CCC(=O)[C@H]32)[C@@H](C)[C@@H]1O`, the minimal inhibitory concentration (MIC) is 0.24 µM (≈ 0.124 µg/mL) in assay [1]; 62 µM (≈ 32 µg/mL) in assay [2]; 0.12 µM (≈ 0.062 µg/mL) in assay [3]; 0.24 µM (≈ 0.124 µg/mL) in assay [4]; over 62 µM in assay [5]; 0.24 µM (≈ 0.124 µg/mL) in assay [6]. Further, the minimum inhibitory concentration (MIC) in assay [7] turned out to be 0.24 µM (≈ 0.124 µg/mL); in assay [8] it was 31 µM (≈ 16 µg/mL).
For the compound `C=C[C@]1(C)C[C@@H](OC(=O)CS[C@@H]2C[C@H]3CC[C@@H](C2)N3C)[C@@]2(C)[C@H](C)CC[C@]3(CCC(=O)[C@H]32)[C@@H](C)[C@@H]1O`, the MIC in assay [1] was 0.12 µM (≈ 0.0621 µg/mL); in assay [2] it was 0.97 µM (≈ 0.502 µg/mL); in assay [3] it was 0.06 µM (≈ 0.0311 µg/mL); in assay [4], 0.24 µM (≈ 0.124 µg/mL); in assay [5], 30.9 µM (≈ 16 µg/mL); in assay [6], 0.06 µM (≈ 0.0311 µg/mL). For the same compound, the minimum inhibitory concentration (MIC) in assay [7] was 0.12 µM (≈ 0.0621 µg/mL); in assay [8] it was 15.4 µM (≈ 8 µg/mL).
Turning to `C=C[C@]1(C)C[C@@H](OC(=O)CSc2nc(C)cc(N3CC[C@@H](O)C3)n2)[C@@]2(C)[C@H](C)CC[C@]3(CCC(=O)[C@H]32)[C@@H](C)[C@@H]1O`, the MIC in assay [1] was 0.11 µM (≈ 0.0629 µg/mL); in assay [2], 14 µM (≈ 8 µg/mL); in assay [3] it was 0.22 µM (≈ 0.126 µg/mL); in assay [4], 0.11 µM (≈ 0.0629 µg/mL); in assay [5], over 56 µM; in assay [6], 0.11 µM (≈ 0.0629 µg/mL). In addition, the results for the minimum inhibitory concentration (MIC) in assay [7] and in assay [8] were 0.22 µM (≈ 0.126 µg/mL) and 28 µM (≈ 16 µg/mL), respectively.
On to `C=C[C@]1(C)C[C@@H](OC(=O)CSc2nc(C)cc(OC(C)C)n2)[C@@]2(C)[C@H](C)CC[C@]3(CCC(=O)[C@H]32)[C@@H](C)[C@@H]1O`, for which the MIC in assay [1] was 0.46 µM (≈ 0.251 µg/mL); in assay [2], over 58.8 µM; in assay [3], 0.92 µM (≈ 0.501 µg/mL); in assay [4], 0.46 µM (≈ 0.251 µg/mL); in assay [5], over 58.8 µM; in assay [6], 0.23 µM (≈ 0.125 µg/mL). Besides, the MIC worked out at 0.23 µM (≈ 0.125 µg/mL) in assay [7] and 58.8 µM (≈ 32 µg/mL) in assay [8].
